From ChEMBL document CHEMBL1129495, “Highly selective bradykinin agonists and antagonists with replacement of proline residues by N-methyl-D- and L-phenylalanine” (J Med Chem, 1996)
Square brackets hold non-standard residues; d marks the D form. Peptide text beside a SMILES is read from it. Phe(4-guanidino) = N=C(N)Nc1ccc(C[C@H](N)C(=O)O)cc1; 2Thi = N[C@@H](Cc1cccs1)C(=O)O; Aib = CC(C)(N)C(=O)O

Assays:
[1] = Selectivity for rat uterus is expressed as the ratio RUT/GPI; type: functional
How it was run: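 Ratio of agonist activity (percent of BK) in estrus rat uterus to that in guinea pig ileum, both from isotonic contraction assays using the Schild 4-point method.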

[2] = organism: Cavia porcellus; assay: Antagonistic activity was evaluated in Guinea pig lung strip assay.; type: functional; set-up: scale not given: the % may be the effect or the level left
How it was run: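 Lower-lobe lung strips (2–3 mm) from guinea pigs (400–600 g) in Krebs–Henseleit at 37 °C under 1 g load, with isometric tension recorded. After 1 h equilibration, peptide was given 5 min before an ED50 dose of BK. Cumulative BK curves covered 0.01–10 µM. pA2 by the van Rossum method.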

[3] = Inhibitory activity against low affinity binding site of Bradykinin receptor in guinea pig ileum; type: tissue-based; details: Cavia porcellus
How it was run: (§1)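 Fresh rat myometrial or guinea pig ileum membranes (0.3–0.5 mg protein) incubated 30 min at 4 °C with 0.05 nM [3H]BK and increasing peptide concentrations. Buffer: 25 mM TES pH 6.8, 1 µM captopril, 1 mM DTE, bacitracin, BSA. Samples filtered on PEI-treated GF/C and counted. High- and low-affinity IC50s from Tobler–Engel analysis; duplicates.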

[4] = Inhibitory activity against high affinity binding site of Bradykinin receptor in guinea pig ileum was reported.; type: tissue-based; details: Cavia porcellus; how it was run: as §1
[5] = organism: Rattus norvegicus; assay: Agonistic activity was evaluated in Estrus Rat Uterus Assay; type: functional
How it was run: (§2)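 Uteri from female Wistar rats (180–200 g) given diethylstilbestrol 100 µg/kg sc 16 h before use. Distal horns held in de Jalon solution at 28 °C under 0.5 g resting tension, with isotonic contractions recorded. BK was dosed every 4 min and left in the bath 45 s. Agonist activity by Schild 4-point method, expressed as percent of BK activity.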

[6] = organism: Cavia porcellus; assay: Antagonistic activity was evaluated in Guinea pig ileum assay.; type: functional; set-up: scale not given: the % may be the effect or the level left
How it was run: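 Guinea pig terminal ileum in Tyrode at 37 °C under 0.5 g tension, isotonic recording. Analog added 5 min before a cumulative BK dose–response curve (maximum at 0.3 µM BK). pA2 is the negative log of the antagonist concentration that reduces the effect of a double BK dose to that of a single dose. Means of 3–7 determinations.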

[7] = Inhibitory activity against high affinity binding site of Bradykinin receptor in rat uterus membrane was reported.; type: cell membranes; how it was run: as §1
[8] = Inhibitory activity against low affinity binding site of Bradykinin receptor in rat uterus membrane was reported.; type: cell membranes; how it was run: as §1
[9] = organism: Rattus norvegicus; assay: Agonistic activity against selectivity for smooth muscle contraction in rat uterus.; type: functional, Muscle tissue; how it was run: as §2
[10] = organism: Cavia porcellus; assay: Agonistic activity against selectivity for smooth muscle contraction in guinea pig ileum.; type: functional, Muscle tissue
How it was run: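 Isolated terminal ileum (1.5 cm) from guinea pigs fasted 16 h, in Tyrode at 37 °C. Isotonic contractions recorded under 0.5 g resting tension. Agonist activity measured by Schild 4-point method against BK doses of 1 and 2 nM, expressed as percent of BK activity.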

IC50 [3] [nM] | IC50 [4] [nM] | IC50 [7] [nM] | IC50 [8] [nM] | Compound | Ratio [1] | Activity [2] [%] | Activity [5] [%] | Activity [6] [%] | Activity [9] [%] | Activity [10] [%]
132 | 1 | 0.11 | 4.8 | CN(C(=O)[C@H](CO)NC(=O)[C@H](Cc1ccccc1)NC(=O)CNC(=O)[C@@H]1CCCN1C(=O)[C@@H]1CCCN1C(=O)[C@@H](N)CCCN=C(N)N)[C@H](Cc1ccccc1)C(=O)N[C@@H](Cc1ccccc1)C(=O)N[C@@H](CCCN=C(N)N)C(=O)O | 300 | 1.4 | 136 | 0.04 | – | –
– | – | – | – | N=C(N)Nc1ccc(C[C@H](NC(=O)[C@H](Cc2ccccc2)NC(=O)[C@@H]2CCCN2C(=O)[C@H](CO)NC(=O)[C@H](Cc2ccccc2)NC(=O)CNC(=O)[C@@H]2CCCN2C(=O)[C@@H]2CCCN2C(=O)[C@@H](N)Cc2ccc(NC(=N)N)cc2)C(=O)O)cc1 (H-[Phe(4-guanidino)]PPGFSPF[Phe(4-guanidino)]-OH) | 0.001 | – | – | – | 0.001 | 2
1400 | – | 0.3 | 57 | CN(C(=O)[C@@H]1CCCN1C(=O)[C@@H](N)CCCN=C(N)N)[C@H](Cc1ccccc1)C(=O)NCC(=O)N[C@@H](Cc1ccccc1)C(=O)N[C@@H](CO)C(=O)N1CCC[C@H]1C(=O)N[C@@H](Cc1ccccc1)C(=O)N[C@@H](CCCN=C(N)N)C(=O)O | – | 0.03 | 0.02 | 0.03 | – | –
– | – | – | – | NC(N)=NCCC[C@H](NC(=O)[C@H](Cc1ccccc1)NC(=O)[C@@H](Cc1ccccc1)NC(=O)CNC(=O)[C@H](Cc1ccccc1)NC(=O)CNC(=O)[C@@H]1CCCN1C(=O)[C@@H]1CCCN1C(=O)[C@@H](N)CCCN=C(N)N)C(=O)O | 100 | – | – | – | 31 | 0.3
– | – | – | – | CC[C@@H](C)[C@@H](N)C(=O)N[C@@H](CO)C(=O)N[C@@H](CCCN=C(N)N)C(=O)N1CCC[C@H]1C(=O)N1CCC[C@H]1C(=O)NCC(=O)N[C@@H](Cc1ccccc1)C(=O)N[C@@H](CO)C(=O)N1CCC[C@H]1C(=O)N[C@@H](Cc1ccccc1)C(=O)N[C@@H](CCCN=C(N)N)C(=O)O | 25 | – | – | – | 271 | 11
8000 | 2.6 | 0.2 | 375 | CN(C(=O)[C@@H]1CCCN1C(=O)[C@@H](N)CCCN=C(N)N)[C@@H](Cc1ccccc1)C(=O)NCC(=O)N[C@@H](Cc1ccccc1)C(=O)N[C@@H](CO)C(=O)N1CCC[C@H]1C(=O)N[C@@H](Cc1ccccc1)C(=O)N[C@@H](CCCN=C(N)N)C(=O)O | – | 0.03 | 0.03 | 0.05 | – | –
– | – | – | – | CC(C)(NC(=O)[C@@H](Cc1ccc(Cl)cc1)NC(=O)C(Cc1ccccc1)NC(=O)CNC(=O)[C@@H]1CCCN1C(=O)[C@@H]1CCCN1C(=O)[C@@H](N)CCCN=C(N)N)C(=O)NC(Cc1ccccc1)C(=O)N[C@@H](CCCN=C(N)N)C(=O)O (stereo in doubt) | 0.3 | – | – | – | 97 | 321
– | – | – | – | NC(N)=NCCC[C@@H](N)C(=O)N[C@@H](CCCN=C(N)N)C(=O)N1CCC[C@H]1C(=O)N1C[C@H](O)C[C@H]1C(=O)NCC(=O)N[C@@H](Cc1cccs1)C(=O)N[C@@H](CO)C(=O)N1CCC[C@H]1C(=O)N[C@@H](Cc1cccs1)C(=O)N[C@@H](CCCN=C(N)N)C(=O)O | 30 | – | – | – | 237 | 7
– | – | – | – | CC(C)(NC(=O)[C@@H](Cc1c[nH]c2ccccc12)NC(=O)[C@H](Cc1ccccc1)NC(=O)CNC(=O)[C@@H]1CCCN1C(=O)[C@@H]1CCCN1C(=O)[C@@H](N)CCCN=C(N)N)C(=O)N[C@@H](Cc1ccccc1)C(=O)N[C@@H](CCCN=C(N)N)C(=O)O | 0.442 | – | – | – | 100 | 226
– | – | – | – | H-RPPGFSPFK-OH | 0.01 | – | – | – | 0.2 | 20
– | – | – | – | CC(C)(NC(=O)[C@H](CO)NC(=O)[C@H](Cc1ccccc1)NC(=O)CNC(=O)[C@@H]1CCCN1C(=O)[C@@H]1CCCN1C(=O)[C@@H](N)CCCN=C(N)N)C(=O)N[C@@H](Cc1ccccc1)C(=O)N[C@@H](CCCN=C(N)N)C(=O)O (H-RPPGFS[Aib]FR-OH) | 0.13 | – | – | – | 55 | 418
– | – | – | – | CN(C(=O)[C@H](CO)NC(=O)[C@H](Cc1ccccc1)NC(=O)CNC(=O)[C@@H]1CCCN1C(=O)[C@@H]1CCCN1C(=O)[C@H](CCCN=C(N)N)NC(=O)[C@H](N)CCCN=C(N)N)[C@@H](Cc1ccccc1)C(=O)N[C@@H](Cc1ccccc1)C(=O)N[C@@H](CCCN=C(N)N)C(=O)O [listing 1 of 2 here] | – | 0.08 | 0.5 | 0.07 | – | –
– | – | – | – | CC(C)(NC(=O)[C@@H](Cc1ccccc1)NC(=O)[C@H](Cc1ccccc1)NC(=O)CNC(=O)[C@@H]1CCCN1C(=O)[C@@H]1CCCN1C(=O)[C@@H](N)CCCN=C(N)N)C(=O)N[C@@H](Cc1ccccc1)C(=O)N[C@@H](CCCN=C(N)N)C(=O)O | 0.291 | – | – | – | 124 | 426
– | – | – | – | CN(C(=O)[C@H](CO)NC(=O)[C@H](Cc1ccccc1)N(C)C(=O)CNC(=O)[C@@H]1C[C@@H](O)CN1C(=O)[C@@H]1CCCN1C(=O)[C@H](CCCN=C(N)N)NC(=O)[C@H](N)CCCN=C(N)N)[C@H](Cc1ccccc1)C(=O)N(C)[C@@H](Cc1ccccc1)C(=O)N[C@@H](CCCN=C(N)N)C(=O)O | 3000 | 0.5 | 15 | 0.005 | – | –
– | – | – | – | NC(N)=NCCC[C@H](NC(=O)[C@H](Cc1cccs1)NC(=O)[C@@H]1CCCN1C(=O)[C@H](CO)NC(=O)[C@H](Cc1cccs1)NC(=O)CNC(=O)[C@@H]1CCCN1C(=O)[C@@H]1CCCN1C(=O)[C@@H](N)CCCN=C(N)N)C(=O)O (H-RPPG[2Thi]SP[2Thi]R-OH) | 5 | – | – | – | 1000 | 200
– | – | – | – | CN(C(=O)[C@H](CO)NC(=O)[C@H](Cc1cccs1)NC(=O)CNC(=O)[C@@H]1C[C@@H](O)CN1C(=O)[C@@H]1CCCN1C(=O)[C@H](CCCN=C(N)N)NC(=O)[C@H](N)CCCN=C(N)N)[C@H](Cc1ccccc1)C(=O)N[C@@H](Cc1ccccc1)C(=O)N[C@@H](CCCN=C(N)N)C(=O)O | 10000 | 0.04 | 86 | 0.006 | – | –
1 | – | – | 33 | CN(C(=O)[C@H](CO)NC(=O)[C@H](Cc1ccccc1)NC(=O)CNC(=O)[C@@H]1CCCN1C(=O)[C@@H]1CCCN1C(=O)[C@H](CCCN=C(N)N)NC(=O)[C@H](N)CCCN=C(N)N)[C@@H](Cc1ccccc1)C(=O)N[C@@H](Cc1ccccc1)C(=O)N[C@@H](CCCN=C(N)N)C(=O)O [listing 2 of 2 here] | – | – | – | – | – | –
33 | – | 0.33 | 18 | CN(C(=O)[C@H](CO)NC(=O)[C@H](Cc1ccccc1)NC(=O)CNC(=O)[C@@H]1C[C@@H](O)CN1C(=O)[C@@H]1CCCN1C(=O)[C@H](CCCN=C(N)N)NC(=O)[C@H](N)CCCN=C(N)N)[C@H](Cc1ccccc1)C(=O)N(C)[C@@H](Cc1ccccc1)C(=O)N[C@@H](CCCN=C(N)N)C(=O)O [listing 1 of 2 here] | – | – | – | – | – | –
– | – | – | – | NC(N)=NCCC[C@H](NC(=O)[C@H](Cc1cccs1)NC(=O)[C@@H]1CCCN1C(=O)[C@H](CO)NC(=O)[C@H](Cc1ccccc1)NC(=O)CNC(=O)[C@@H]1CCCN1C(=O)[C@@H]1CCCN1C(=O)[C@@H](N)CCCN=C(N)N)C(=O)O (H-RPPGFSP[2Thi]R-OH) | 13 | – | – | – | 500 | 40
– | – | – | – | CN(C(=O)[C@H](CO)NC(=O)[C@H](Cc1ccccc1)NC(=O)CNC(=O)[C@@H]1C[C@@H](O)CN1C(=O)[C@@H]1CCCN1C(=O)[C@H](CCCN=C(N)N)NC(=O)[C@H](N)CCCN=C(N)N)[C@H](Cc1ccccc1)C(=O)N(C)[C@@H](Cc1ccccc1)C(=O)N[C@@H](CCCN=C(N)N)C(=O)O [listing 2 of 2 here] | 4000 | 0.45 | 40 | 0.01 | – | –
3780 | 57 | – | 100 | CN(C(=O)[C@@H](N)CCCN=C(N)N)[C@H](Cc1ccccc1)C(=O)N1CCC[C@H]1C(=O)NCC(=O)N[C@@H](Cc1ccccc1)C(=O)N[C@@H](CO)C(=O)N1CCC[C@H]1C(=O)N[C@@H](Cc1ccccc1)C(=O)N[C@@H](CCCN=C(N)N)C(=O)O | – | 0.05 | 0.15 | 0.15 | – | –
700 | – | – | 500 | CN(C(=O)[C@H](CO)NC(=O)[C@H](Cc1ccccc1)NC(=O)CNC(=O)[C@@H]1CCCN1C(=O)[C@@H]1CCCN1C(=O)[C@@H](N)CCCN=C(N)N)[C@@H](Cc1ccccc1)C(=O)N[C@@H](Cc1ccccc1)C(=O)N[C@@H](CCCN=C(N)N)C(=O)O | – | 0.1 | 0.2 | 0.03 | – | –
